What was measured:
[1] = molecular target: Alcohol dehydrogenase (Equus caballus, UniProt P00327+P00328); assay: In vitro inhibition against horse liver alcohol dehydrogenase
[2] = In vivo inhibition of ethanol metabolism following 1 mMol/Kg i.p.; conditions: ip
[3] = Michaelis-Menten's constant was determined in vivo against rat liver alcohol dehydrogenase in presence of ethanol; format: organism-based
In short: (§1)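 Fed male Sprague-Dawley rats (175–280 g) received inhibitor ip (0.1 M sulfoxide or ≤0.46 M amide in saline) at 0–1.0 mmol/kg. Ten minutes later ethanol (3.26 M) was given ip at 7.69, 10.9 or 19.6 mmol/kg. Tail blood was sampled over time and ethanol measured by GC against a tert-butyl alcohol internal standard. Rate was derived by Widmark's method.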

[4] = Intercept inhibition constant was determined in vitro against purified rat liver alcohol dehydrogenase in presence of ethanol
In short: (§2)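 Rat liver enzyme partially purified by (NH4)2SO4 fractionation, DEAE-cellulose and Sephadex G-100. Assays ran in 83 mM potassium phosphate pH 7.3 with 40 mM KCl (μ 0.25) at 37.8 °C, with 0.5 mM NAD+, ethanol at 0.4–2 mM and inhibitor at 0–0.6 mM. Initial rates were read at 340 nm, 32 points per experiment.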

[5] = molecular target: T1, Alcohol dehydrogenase (Equus caballus) (UniProt P00327+P00328); assay: Intercept inhibition constant was determined against horse liver alcohol dehydrogenase in presence of ethanol
In short: (§3)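 Purified horse liver enzyme with ethanol varied as substrate and NAD+ as coenzyme. At least three inhibitor concentrations were tested (e.g. 0–0.2 mM). Initial velocities were followed at 340 nm, 32 points in one experiment. Intercept and slope constants were derived from double-reciprocal plots fitted to uncompetitive or noncompetitive equations.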

[6] = molecular target: T1, Alcohol dehydrogenase (Equus caballus); assay: Slope inhibition constant was determined against horse liver alcohol dehydrogenase in presence of ethanol; in short: as §3
[7] = Intercept inhibition constant was determined in vivo against rat liver alcohol dehydrogenase in presence of ethanol; format: organism-based; in short: as §1
[8] = molecular target: T1, Alcohol dehydrogenase (Equus caballus); assay: Slope inhibition constant was determined against horse liver alcohol dehydrogenase in presence of acetaldehyde
In short: (§4)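 Purified horse liver enzyme, reverse reaction. Freshly distilled acetaldehyde was varied (1–5 mM; 0.4–2.0 mM in some runs) with 0.1 mM NADH and at least three inhibitor levels. Initial velocities were read as A340 change, 32 points per experiment, and inhibition constants were obtained from double-reciprocal fits.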

[9] = molecular target: T1, Alcohol dehydrogenase (Equus caballus); assay: Intercept inhibition constant was determined against horse liver alcohol dehydrogenase in presence of acetaldehyde; in short: as §4
[10] = Slope inhibition constant was determined against purified rat liver alcohol dehydrogenase in presence of ethanol; in short: as §2
[11] = Michaelis-Menten's constant was determined in vitro against purified rat liver alcohol dehydrogenase in presence of ethanol; in short: as §2
[12] = In vivo inhibition of ethanol metabolism following 1 mMol/Kg i.p.
[13] = tested on: [O-][S+]1CCCC1; assay: (§5) Michaelis-Menten's constant was determined against horse liver alcohol dehydrogenase in presence of acetaldehyde; conditions: Equus caballus; in short: as §4
[14] = tested on: CC(C)CC(N)=O; assay: as §5; conditions: Equus caballus; in short: as §4
[15] = tested on: [O-][S+]1CCCC1; assay: (§6) Michaelis-Menten's constant was determined against horse liver alcohol dehydrogenase in presence of ethanol; conditions: Equus caballus; in short: as §3
[16] = tested on: CC(C)CC(N)=O; assay: as §6; conditions: Equus caballus; in short: as §3

Sequence of Alcohol dehydrogenase (Equus caballus) (from UniProt P00327+P00328) (P00328 whole entry, looked up): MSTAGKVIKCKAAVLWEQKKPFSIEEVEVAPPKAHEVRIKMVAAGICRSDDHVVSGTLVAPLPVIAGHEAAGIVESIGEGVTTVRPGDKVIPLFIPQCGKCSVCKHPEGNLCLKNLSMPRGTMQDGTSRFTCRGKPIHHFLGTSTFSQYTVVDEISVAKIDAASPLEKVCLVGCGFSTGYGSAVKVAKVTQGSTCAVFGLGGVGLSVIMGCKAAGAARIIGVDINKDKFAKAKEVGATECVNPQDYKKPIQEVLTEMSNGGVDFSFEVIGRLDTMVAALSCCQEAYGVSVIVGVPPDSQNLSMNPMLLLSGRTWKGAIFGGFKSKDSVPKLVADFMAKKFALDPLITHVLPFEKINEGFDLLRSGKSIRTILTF
Sequence of Alcohol dehydrogenase (Equus caballus) (from UniProt P00327+P00328) (P00327 whole entry, looked up): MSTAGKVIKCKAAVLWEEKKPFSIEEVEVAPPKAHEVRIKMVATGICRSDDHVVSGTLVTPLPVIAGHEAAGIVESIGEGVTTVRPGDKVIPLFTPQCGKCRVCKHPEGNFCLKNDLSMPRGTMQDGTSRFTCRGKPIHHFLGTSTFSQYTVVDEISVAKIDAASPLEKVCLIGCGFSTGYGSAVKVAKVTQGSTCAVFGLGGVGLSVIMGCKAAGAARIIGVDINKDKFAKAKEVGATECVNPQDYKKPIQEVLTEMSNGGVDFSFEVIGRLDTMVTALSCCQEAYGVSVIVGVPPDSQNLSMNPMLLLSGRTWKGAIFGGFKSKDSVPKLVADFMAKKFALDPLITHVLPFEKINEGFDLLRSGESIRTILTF

Compound | Ki [1] [µM] | inhibition in vivo at 1000 µmol/kg [2] [%] | further results
[O-][S+]1CCC1 | 150 | 25 | 
CC(C)(Br)C(N)=O |  | 5 | 
NC(N)=S [THIOUREA] | 42000 |  | 
COCC(N)=O [METHOXYACETAMIDE] | 600 | 18 | 
CC(C)C(=O)NN | 2900 |  | 
NC(=O)CCO | 8500 | 15 | 
O=C1CC[S+]([O-])CC1 | 9700 |  | 
NC(=O)C(F)(F)C(F)(F)C(F)(F)F [HEPTAFLUOROBUTYRAMIDE] | 2000 |  | 
CCCCCCCCC(N)=O [NONANOAMIDE] |  | 15 | 
NC(=O)C1CC1 [CYCLOPROPANECARBOXYLIC ACID AMIDE] | 790 | 29 | 
NC(=O)CCCl | 5300 | 15 | 
C[S+]([O-])c1ccccc1 (stereo unspecified) [METHYLPHENYLSULFOXIDE] | 200 | 19 | 
[O-][S+]1CCNCC1 | 120000 |  | 
[O-][S+]1CCCC1 | 19 |  | Km [3]: 2000 µM/kg; Kis [10]: 230 µM; Km [11]: 350 µM; Kii [4]: 200 µM; Kii [5]: 19 µM; Kis [6]: 130 µM; Kii [7]: 340 µM/kg; Kis [8]: 11 µM; Kii [9]: 71 µM; inhibition [12]: 63%
[O-][S+]1CCCCC1 | 480 | 21 | 
NNC(N)=S [THIOSEMICARBAZIDE] | 1900 |  | 
O=C1CCCCN1 | 13000 |  | 
Alcohol dehydrogenase (Equus caballus) (from UniProt P00327+P00328) |  |  | Km [13]: 230 µM; Km [14]: 150 µM; Km [15]: 620 µM; Km [16]: 900 µM
[O-][S+]1CCOCC1 | 10600 |  | 

The next lines start with results.

Ki [1] [µM] | Compound | inhibition in vivo at 1000 µmol/kg [2] [%] | further results
12500 | CC[S+]([O-])c1ccccc1 (stereo unspecified) |  | 
6800 | NC(=O)CCCO | 5 | 
20 | CC(C)CC(N)=O [ISOVALERAMIDE] | 78 | Km [3]: 1500 µM/kg; Kii [4]: 20 µM; Kii [5]: 20 µM; Kis [6]: 160 µM; Kii [7]: 180 µM/kg; Kis [8]: 11 µM; Kii [9]: 460 µM
500 | CC[S+](C)[O-] (stereo unspecified) | 16 | 
5000 | C[S+]([O-])Cc1ccccc1 (stereo unspecified) | 13 | 
1500 | NC(=O)CCCCCO | 24 | 
10 | CCCCCCCCCCCCCC[S+](C)[O-] (stereo unspecified) | 15 | 
5800 | NC(=O)C(O)CCO (stereo unspecified) |  | 
220 | CC(C)C(N)=O [ISOBUTYRAMIDE] | 36 | 
150 | CC(C)(C)CC(N)=O | 71 | 
1100 | CC[S+]([O-])CC |  | 
340 | CC(C)C[S+](C)[O-] (stereo unspecified) | 14 | 
47 | CCCCCC[S+](C)[O-] (stereo unspecified) | 67 | 
36000 | NC(=O)CSCC(N)=O | 7 | 
430 | CC(C)CC[S+](C)[O-] (stereo unspecified) | 19 | 
500 | C=C[S+]([O-])c1ccccc1 (stereo unspecified) |  | 
4400 | NC(=O)CCCCO | 9 | 

Source: ChEMBL document CHEMBL1122240, “Inhibition by carboxamides and sulfoxides of liver alcohol dehydrogenase and ethanol metabolism” (J Med Chem, 1983)
